Assay results reported in ChEMBL document CHEMBL1132294, “Derivatives of the new ring system indolo[1,2-c]benzo[1,2,3]triazine with potent antitumor and antimicrobial activity” (J Med Chem, 1999).
pIC50: −log10 of the molar value. ≈ marks a conversion by molar mass, not a printed value.

Legend:
5637 = test: Antitumor activity was evaluated against human bladder carcinoma cell line 5637.; type: functional, cell-based
How it was run: (§1)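 Solid-tumour and KB lines: exponentially growing cells seeded at 5×10⁴ cells/mL, allowed to adhere 16 h, then serial drug dilutions added. Viability by MTT after 4 days. Growth expressed as % of untreated controls, 50% inhibitory concentration by linear regression. Untreated cells undergo at least three rounds of multiplication.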

ACHN = test: Antitumor activity was evaluated against human renal adenocarcinoma cell line ACHN.; type: functional, cell-based; how it was run: as §1
Aspergillus fumigatus = test: Antimycotic activity against Aspergillus fumigatus was evaluated as compound minimum inhibitory concentration at which no macroscopic signs of fungal growth were detected.; type: functional
CHO-K1 = test: Antitumor activity was evaluated against Chinese hamster ovary carcinoma cell line CHO-K1.; type: functional, cell-based; conditions: Cricetulus griseus; how it was run: as §1
CCRF-CEM = test: Antitumor activity was evaluated against leukemia cell line CCRF-CEM(human acute T lymphoblastic leukemia).; type: functional, cell-based
How it was run: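 Exponentially growing leukemia/lymphoma cells resuspended at 1×10⁵ cells/mL in RPMI with serial drug dilutions. Viability by MTT after 4 days at 37 °C. Mean of at least three experiments.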

Candida albicans = test: Antimycotic activity against Candida albicans was evaluated as minimum inhibitory concentration of compound at which no macroscopic signs of fungal growth were detected; type: functional
How it was run: (§2)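 Yeast inocula from 30 h Sabouraud dextrose broth cultures at 37 °C, diluted to 5×10³ cells/mL. Dermatophyte inocula from 5-day cultures, homogenized and diluted to 0.05 OD₅₉₀/mL. Inocula added to medium with serial dilutions, incubated at 37 °C, read visually at 2 days (yeast) or 3 days (dermatophytes). Mean of at least three experiments.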

Candida parapsilosis = test: Antimycotic activity against Candida parapsilosis was evaluated as compound concentration at which no macroscopic signs of fungal growth were detected; type: functional; conditions: Lodderomyces parapsilosis; how it was run: as §2
Cryptococcus neoformans = test: Antimycotic activity against Cryptococcus neoformans was evaluated. MIC was defined as compound concentration at which no macroscopic signs of fungal growth were detected.; type: functional; how it was run: as §2
HeLa = test: Antitumor activity was evaluated against human cervix carcinoma cell line HeLa.; type: functional, cell-based; how it was run: as §1
IMR-32 = test: Antitumor activity was evaluated against human neuroblastoma cell line IMR-32.; type: functional, cell-based; how it was run: as §1
L1210 = test: Antitumor activity was evaluated against leukemia cell line L1210 (mouse leukemia).; type: functional, cell-based
How it was run: (§3)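 Exponentially growing leukemia/lymphoma cells resuspended at 1×10⁵ cells/mL in RPMI with serial drug dilutions. Viability by MTT after 4 days at 37 °C. Concentration giving 50% growth inhibition versus untreated controls found by linear regression. Mean of at least three experiments.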

MOLT-4 = test: Antitumor activity was evaluated against leukemia cell line MOLT-4(human acute T lymphoblastic leukemia); type: functional, cell-based; how it was run: as §3
MT4 = test: Antitumor activity was evaluated against leukemia cell line MT-4(human CD4+ T cells expressing the TAT gene of HTLV-1).; type: functional, cell-based; how it was run: as §3
Mycobacterium = test: Antibacterial activity was evaluated against MAC (Mycobacterium Avium Complex ); type: functional
How it was run: (§4)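 Mycobacterial suspension (turbidity of 1 McFarland standard, 10⁸ CFU/mL) added to Middlebrook 7H9 with 0.5% glycerol, 10% OADC and serial compound dilutions. Incubated at 37 °C, 1 day for M. smegmatis and M. fortuitum, 9 days for MAC. Viable mycobacteria counted by MTT. MIC given as mean of at least three separate experiments.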

[1] = system: Mycolicibacterium fortuitum; test: Antibacterial activity was evaluated against Mycobacterium fortuitum.; type: functional; how it was run: as §4
[2] = system: Mycobacterium tuberculosis; test: Antibacterial activity was evaluated against Mycobacterium tuberculosis (ATCC); type: functional
How it was run: (§5)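 Broth microdilution in Middlebrook 7H9 with 0.5% glycerol and 10% OADC, containing serial concentrations of compound (diluted in medium from a DMSO solution). Plates were incubated 9 days at 37 °C, and viable bacteria were read by MTT. MIC is the mean of at least three separate experiments.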

[3] = system: Mycolicibacterium smegmatis; test: Antibacterial activity was evaluated against Mycobacterium smegmatis; type: functional; how it was run: as §4
Salmonella = test: Antibacterial activity was evaluated against salmonella.; type: functional
How it was run: (§6)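 Recent clinical isolates grown in nutrient broth, pH 7.2, inoculum 10³ bacterial cells/tube, with serial compound dilutions. […] Mean of at least three separate experiments.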

Streptococcus = test: Antibacterial activity was evaluated against streptococcus.; type: functional; how it was run: as §6
Staphylococcus = test: Antibacterial activity was evaluated against staphylococcus; type: functional; how it was run: as §6
Trichophyton benhamiae = test: Antimycotic activity against Trichophyton mentagrophytes was evaluated. MIC was defined as compound concentration at which no macroscopic signs of fungal growth were detected.; type: functional, Arthroderma benhamiae; how it was run: as §2
WIL2-NS = test: Antitumor activity was evaluated against lymphoma cell line Wil2-NS (human splenic B lymphoblastoid cells).; type: functional, cell-based; how it was run: as §3
CCRF-SB = test: Antitumor activity was evaluated against leukemia cell line CCRF-SB(human acute B lymphoblastic leukemia).; type: functional, cell-based; how it was run: as §3
Shigella = test: Antibacterial activity was evaluated against shigella.; type: functional; how it was run: as §6
[4] = system: Mycobacterium tuberculosis; test: Antibacterial activity was evaluated against Mycobacterium tuberculosis (clinical isolate 1104); type: functional; how it was run: as §5
Candida tropicalis = test: Antimycotic activity against Candida paratropicalis was evaluated. MIC was defined as compound concentration at which no macroscopic signs of fungal growth were detected.; type: functional; how it was run: as §2
HT-29 = test: Antitumor activity was evaluated against human colon adenocarcinoma cell line HT-29.; type: functional, cell-based; how it was run: as §1
KB [5] = test: Antiproliferative activity against drug-resistant tumor cell line KBCamp.; type: functional, cell-based; conditions: Homo sapiens; how it was run: as §1
KB [6] = test: Antiproliferative activity against drug-resistant tumor cell line KBMDR.; type: functional, cell-based; conditions: Homo sapiens; how it was run: as §1
KB [7] = test: Antiproliferative activity against drug-resistant tumor cell line KB7D.; type: functional, cell-based; conditions: Homo sapiens; how it was run: as §1
KB [8] = test: Antiproliferative activity against drug-resistant tumor cell line KBwt.; type: functional, cell-based; conditions: Homo sapiens; how it was run: as §1
KB [9] = test: Antiproliferative activity against drug-resistant tumor cell line KBV20C.; type: functional, cell-based; conditions: Homo sapiens; how it was run: as §1

Row | SMILES | pIC50 5637 | pIC50 (ACHN) | MIC (Aspergillus fumigatus) | pIC50 (CHO-K1) | pIC50 (CCRF-CEM) | MIC (Candida albicans) | MIC (Candida parapsilosis) | MIC (Cryptococcus neoformans) | pIC50 (HeLa) | pIC50 (IMR-32) | pIC50 (L1210) | pIC50 (MOLT-4) | pIC50 (MT4) | MIC [1] | MIC (Salmonella) | MIC (Streptococcus) | MIC (Staphylococcus) | MIC (Trichophyton benhamiae) | MIC (Shigella) | MIC (Candida tropicalis) | other results
1 | COc1ccc2c(c1)c(N=O)c1c3ccccc3nnn21 | 5.22 | 4.85 | > 200 µM | < 4.30 | 5.14 | > 200 µM | > 200 µM | > 200 µM | 4.96 | 5.64 | 4.89 | 5.89 | 5.96 | > 5 µM | > 200 µM | 0.1 µM (≈ 0.0278 µg/mL) | 0.2 µM (≈ 0.0557 µg/mL) | > 200 µM | > 200 µM | > 200 µM | MIC (Mycobacterium): 2.5 µM (≈ 0.696 µg/mL); MIC [2]: 5.3 µM (≈ 1.47 µg/mL); MIC [3]: > 5 µM; pIC50 (WIL2-NS): 5.43; pIC50 (CCRF-SB): 5.30; MIC [4]: 4.5 µM (≈ 1.25 µg/mL); pIC50 (HT-29): < 4.30
2 | O=Nc1c2cc([N+](=O)[O-])ccc2n2nnc3ccccc3c12 | 4.54 | < 4.30 | > 200 µM | 4.38 | 5.09 | 66 µM (≈ 19.4 µg/mL) | 66 µM (≈ 19.4 µg/mL) | 7.4 µM (≈ 2.17 µg/mL) | 4.80 | 4.92 | 5.04 | 5.18 | 5.92 | > 5 µM | > 200 µM | 0.09 µM (≈ 0.0264 µg/mL) | 0.09 µM (≈ 0.0264 µg/mL) | 66 µM (≈ 19.4 µg/mL) | > 200 µM | 22 µM (≈ 6.45 µg/mL) | pIC50 (WIL2-NS): 4.92; pIC50 (CCRF-SB): 4.96; pIC50 (HT-29): 4.74
3 | O=Nc1c2ccccc2n2nnc3ccc(Cl)cc3c12 | 5.68 | 4.96 | 9.4 µM (≈ 2.66 µg/mL) | 4.51 | 5.30 | 150 µM (≈ 42.4 µg/mL) | 19 µM (≈ 5.37 µg/mL) | 0.8 µM (≈ 0.226 µg/mL) | 5.27 | 5.64 | 5.13 | 5.70 | 5.77 | > 5 µM | > 200 µM | 0.1 µM (≈ 0.0283 µg/mL) | 0.05 µM (≈ 0.0141 µg/mL) | 9.4 µM (≈ 2.66 µg/mL) | > 200 µM | 150 µM (≈ 42.4 µg/mL) | MIC (Mycobacterium): 2.5 µM (≈ 0.707 µg/mL); MIC [2]: 1.8 µM (≈ 0.509 µg/mL); MIC [3]: 4.2 µM (≈ 1.19 µg/mL); pIC50 (WIL2-NS): 5.57; pIC50 (CCRF-SB): 5.15; MIC [4]: 1.6 µM (≈ 0.452 µg/mL); pIC50 (HT-29): 4.62
4 | CC[C@@]1(O)C(=O)OCc2c1cc1n(c2=O)Cc2cc3ccccc3nc2-1 [CAMPTOTHECIN] | – | – | – | – | – | – | – | – | – | – | – | – | – | – | – | – | – | – | – | – | pIC50 (KB [5]): 5.98; pIC50 (KB [6]): 7.15; pIC50 (KB [7]): 7.46; pIC50 (KB [8]): 7.40; pIC50 (KB [9]): 7.52
5 | COc1cc([C@@H]2c3cc4c(cc3[C@@H](O[C@@H]3O[C@@H]5CO[C@@H](C)O[C@H]5[C@H](O)[C@H]3O)[C@H]3COC(=O)[C@H]23)OCO4)cc(OC)c1O [ETOPOSIDE] | – | – | – | – | – | – | – | – | – | – | – | – | – | – | – | – | – | – | – | – | pIC50 (KB [5]): 5.89; pIC50 (KB [6]): 4.58; pIC50 (KB [7]): < 4.30; pIC50 (KB [8]): 5.84; pIC50 (KB [9]): < 4.30
6 | Clc1ccc(COC(Cn2ccnc2)c2ccc(Cl)cc2Cl)c(Cl)c1 (stereo unspecified) [MICONAZOLE] | – | – | – | – | – | 7.5 µM (≈ 3.12 µg/mL) | 7.5 µM (≈ 3.12 µg/mL) | 0.9 µM (≈ 0.375 µg/mL) | – | – | – | – | – | – | – | – | – | 0.9 µM (≈ 0.375 µg/mL) | – | 0.9 µM (≈ 0.375 µg/mL) | –
7 | CN[C@@H]1[C@H](O[C@H]2[C@H](O[C@H]3[C@H](O)[C@@H](O)[C@H](N=C(N)N)[C@@H](O)[C@@H]3N=C(N)N)O[C@@H](C)[C@]2(O)C=O)O[C@@H](CO)[C@H](O)[C@H]1O [STREPTOMYCIN] | – | – | – | – | – | – | – | – | – | – | – | – | – | 4 µM (≈ 2.33 µg/mL) | 8.6 µM (≈ 5 µg/mL) | 2.1 µM (≈ 1.22 µg/mL) | 4.2 µM (≈ 2.44 µg/mL) | – | 2.1 µM (≈ 1.22 µg/mL) | – | MIC (Mycobacterium): 7.4 µM (≈ 4.3 µg/mL); MIC [2]: 5.4 µM (≈ 3.14 µg/mL); MIC [3]: 5 µM (≈ 2.91 µg/mL); MIC [4]: 2.9 µM (≈ 1.69 µg/mL)
8 | CC[C@]1(O)C[C@H]2CN(CCc3c([nH]c4ccccc34)[C@@](C(=O)OC)(c3cc4c(cc3OC)N(C=O)[C@H]3[C@@](O)(C(=O)OC)[C@H](OC(C)=O)[C@]5(CC)C=CCN6CC[C@]43[C@@H]65)C2)C1 [VINCRISTINE] | – | – | – | – | – | – | – | – | – | – | – | – | – | – | – | – | – | – | – | – | pIC50 (KB [5]): 8.30; pIC50 (KB [6]): 6.46; pIC50 (KB [7]): 7.46; pIC50 (KB [8]): 9.00; pIC50 (KB [9]): 7.30
